The list is not random: actives were taken first. Their share in the collection is about 2.6%.
miR122 inh: miR-122 Renilla sensor signal increase in Huh7, primary screen, miR-122 inhibitor project, cell-based, single point, plate reader; Huh7 miR-122 Renilla luciferase sensor, 48 h; neutral wells = 0, positive control = 100; activation (reporter increase), % at 12.5 µM; 0.3% of 340,000 active; AID 602342, 2012;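 active = mean replicate activation score at least 90 and every replicate individually at or above 90; inconclusive = only one of the two criteria met; inactive = neither criterion met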;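 also: higher luciferase means less miR-122 activity so hits act as miR-122 inhibitors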
Vif inh: HIV Vif self-association inhibitors, primary screen, imaging, HEK293T, single point; AID 602346, 2012; HEK293T cells, Vif self-association by quenched fluorescence, 24 h; 0.35% of 340,000 active; inhibition, % at 7.49 µM; in the data active = inhibition above about 50%, passing the limit was not always enough; inconclusive = no clear call, values can overlap the other calls; inactive = below about 31%
S100A4 MyoIIA: inhibitors of S100A4-myosin IIA peptide binding, primary screen, biochemical, fluorescence polarization, TAMRA-MyoIIA peptide | 0.14% of 360,000 active | inhibition, % at 10.7 µM | AID 652163, 2013 | Protein S100-A4 (Homo sapiens), P26447;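 active = mean inhibition of at least 70% across replicates, with every replicate also reaching that level; inconclusive = mean inhibition reaches 70% but some replicates fall short; inactive = mean inhibition below 70%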
Target sequence (P26447 whole entry, looked up): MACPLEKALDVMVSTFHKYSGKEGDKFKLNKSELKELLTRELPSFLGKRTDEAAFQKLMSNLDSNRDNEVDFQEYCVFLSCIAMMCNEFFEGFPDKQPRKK
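Test system: S100A4 monomer protein. Medium: HEPES buffer with Ca2+, pH 7.2. Reagent: fluorescent myosin IIA peptide, 5 nM. Compound dosing: single-point compound testing. Timing: 5 min between mix addition and reading. Benchmarks: DMSO neutral and TFP positive wells.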
Env fusion inh: inhibitors of HIV-1 Env-driven cell-cell fusion, primary screen, HeLa-JRFL effector, CEM21 target cells, luciferase | inhibition, % at 12.3 µM | 1.1% of 360,000 active | AID 651610, 2012;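 active = mean replicate inhibition score of at least 50 and every replicate individually at or above 50; inconclusive = only one of the two criteria met; inactive = mean below 50 and not all replicates reaching 50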;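 also: 0% = plate neutral controls and 100% = maraviroc near 300 nM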
FN deposition inh: inhibitors of fibronectin matrix deposition, primary screen, AH1F cells, Alexa488-fibronectin fluorescence, plate reader | AH1F fibroblasts, overnight | inhibition, % at 12.6 µM | 0.086% of 350,000 active | AID 743247, 2014;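 active = mean inhibition across replicates of 30% or more, regardless of how many single replicates reach that level; inconclusive = mean under 30% yet at least half of replicates reach 30%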;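 also: positive control wells lacked labelled fibronectin entirely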
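Material: AH1F fibroblast monolayer depositing Alexa488-labelled fibronectin into matrix | Input: 10000 AH1F cells/well | Medium: DMEM plus 2% serum, read in PBS | Reagent: Alexa488-fibronectin, 24 nM final in well | Compound dosing: One dose per compound, pinned | Schedule: 1 h adhesion, overnight exposure | Measured by: Fluorescence at 485 nm excitation, 525 nm emission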
Ecoli rRNA inh: reduced GFP signal of wild-type E. coli, primary screen, bacterial rRNA inhibitor project, GFP/RFP fluorescence, OD600, single point | 1.6% of 350,000 active | E. coli WT GFP vs humanized-ribosome RFP mutants, 24 h; hits give low values; DMSO median 0, no signal -100 | GFP signal change (wild-type ribosome), % (test concentration not listed);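 active = significant combined selectivity score with lowered wild-type GFP, culture density cut under 30%, mutant RFP and density less affected; inactive = any of these conditions unmet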
* marks the source's active call; other numbers are inactive results; ? = inconclusive; · = no result given; + = active, no number; [ ] = dose if it differs, or a comment.

SMILES	miR122 inh	Vif inh	S100A4 MyoIIA	Env fusion inh	FN deposition inh	Ecoli rRNA inh
CCCC/C(O)=C1\C(=O)CCCC1=NCCc1c(C)[nH]c2ccc(OC)cc12	1	6	0	6	-2	-18*
O=C(Nc1cccc(O)c1)c1cc(-c2ccccc2Cl)on1	·	0	-9	-153	-5	-25*
FC(F)(F)c1cccc(Oc2nc(-c3ccccc3)nnc2C(F)(F)F)c1	·	-2	·	-29	-6	·
COc1ccc(S(=O)(=O)Nc2ccc3c(c2)C(=O)N([C@H](C)CO)C[C@@H](C)[C@H](CN(C)CC2CC2)O3)cc1	41[16.7 µM]	·	-3	·	-7	2
CCCNC(=O)Nc1ccc2c(c1)C(=O)N(C)C[C@@H](OC)[C@H](C)CN(S(C)(=O)=O)[C@H](C)CO2	·	·	2	·	-3	3
COCC(=O)N(C)C[C@H]1Oc2cc(-c3cccnc3)ccc2S(=O)(=O)N([C@H](C)CO)C[C@H]1C	-21[16.7 µM]	·	-6	-11[16.7 µM]	1	-4
O=C(Nc1ccc(F)cc1)N[C@H]1C=C[C@H](CC(=O)N2CCOCC2)O[C@@H]1CO	3[16.7 µM]	·	25	-23[16.7 µM]	-2	4
COc1ccc(N(CC(=O)Nc2cc(Cl)ccc2C)S(=O)(=O)c2c(C)noc2C)cc1	73	-17	2	25	15	-29*
COc1ccc(S(=O)(=O)N(C)C[C@H]2OCCCC[C@H](C)Oc3ccc(NS(=O)(=O)c4cn(C)cn4)cc3C(=O)N([C@H](C)CO)C[C@@H]2C)cc1	0[16.7 µM]	·	8	19[16.7 µM]	4	-5
O=C(O)CCC(=O)Nc1ccccc1C(=O)Nc1ccccc1	115*	·	·	-136	5	·
CC1(C)C2CCC1(C)C(OCC[N+](C)(C)CC(=O)OC1CCCCC1)C2 (stereo not given)	-17	-1	-9	74*	-11	-53
COc1ccccc1S(=O)(=O)N1CC[C@H]2[C@H](CO)Nc3ccc(-c4ccc(F)cc4)cc3[C@H]21	-10[16.7 µM]	·	0	·	8	-3
C[C@H](CO)N1C[C@H](C)[C@@H](CN(C)CC2CC2)Oc2ccc(NS(C)(=O)=O)cc2CC1=O	-5[16.7 µM]	·	7	58*[16.7 µM]	·	6
C[C@@H]1CCCCO[C@H](CN(C)Cc2ccc3c(c2)OCO3)[C@@H](C)CN([C@@H](C)CO)C(=O)c2cc(NC(=O)C3CCCCC3)ccc2O1	-6[16.7 µM]	·	-2	-102[16.7 µM]	·	0
C[C@H](CO)N1C[C@H](C)[C@@H](CN(C)S(=O)(=O)c2cccs2)Oc2c(NC(=O)Cc3ccccc3)cccc2C1=O	3	-4	4	-138	-7	2
COC(=O)C1(C(=O)OC)C[C@H](c2ccc(OC)cc2)N(Cc2ccccc2OC)[C@@H]1c1cccs1	·	·	0	92*	-7	11
O=C1C=C(NCCc2cc(Br)c(O)c(Br)c2)C(=O)c2ncccc21	·	23	12	-2	7	-27*
COc1ccc(N2CCN(C(=O)c3ccc(NS(=O)(=O)c4cccs4)cc3)CC2)cc1	11	-9	-3	17	3	-23*
CCN(C[C@H]1N[C@@](CC)(C(=O)OC)[C@H]2C(=O)N(Cc3ccccc3)C(=O)[C@@H]12)S(=O)(=O)c1ccc(OC)cc1	10	5	-2	78*	3	-1
CO[C@H]1CN(C)C(=O)c2cc(NC(=O)C3CCC3)ccc2OC[C@@H](C)N(C)C[C@H]1C	·	·	-1	2[16.7 µM]	3	2
C/C(=N/NC(=O)c1ccc(-c2ccccc2)cc1)c1cccc(O)c1	-12	-1	2	-8	-7	-26*
O=C(CCCCCn1c(=S)[nH]c2ccc(N3CCOCC3)cc2c1=O)NCCc1ccccc1	·	16	·	-1	1	·
COc1cccc(NC(=O)Nc2ccc3c(c2)OC[C@H](C)NC[C@@H](C)[C@@H](OC)CN(C)C3=O)c1	6[16.7 µM]	·	17	-14[16.7 µM]	-24	-2
O=C(C[C@H]1C=C[C@H](NC(=O)Nc2cc(F)ccc2F)[C@H](CO)O1)NCc1ccccn1	·	·	-7	15[16.7 µM]	·	0
CCOC(=O)c1ccoc1CN1CCN(S(=O)(=O)c2ccc(C)c(C)c2)CC1	-9	-5	-5	3	1	-20*
SMILES	miR122 inh	Vif inh	S100A4 MyoIIA	Env fusion inh	FN deposition inh	Ecoli rRNA inh
C[C@@H]1CN([C@H](C)CO)C(=O)c2cc(NC(=O)Nc3ccccc3)ccc2O[C@@H](C)CCCCO[C@@H]1CN(C)S(=O)(=O)c1cccs1	4[16.7 µM]	·	-4	9[16.7 µM]	-13	0
CCN1C(=O)c2cccc3c(S(=O)(=O)Nc4nc(C)cs4)ccc1c23	80	60*	·	·	·	·
CN1CCN(C(=O)CCN2C(=O)/C(=C\c3ccc(F)cc3)SC2=S)CC1	1	2	-4	-77	·	0
CC(=O)Nc1ccc2c(c1)CC(=O)N(C)C[C@@H](C)[C@@H](CN(C)C(=O)OC(C)(C)C)O2	·	·	·	·	8	-1
CCN1C(=O)N[C@H]2C[C@H](C(=O)N3CCCC3)[C@H](C)[C@H](c3ccccc3)C[C@H]21	·	·	10	-12	3	7
CCOc1ccc2nc(NS(=O)(=O)Cc3ccccc3)sc2c1	69	106*	·	-79	·	·
CCN1c2ccccc2NC2C1C(C(C)=O)C(=O)N2c1ccc(Cl)cc1 (stereo not given)	·	+	-11	·	·	-15
